In ChEMBL document CHEMBL1777788, “Synthesis and in vitro antimicrobial activities of new (cyano-NNO-azoxy)pyrazole derivatives” (2011):
≈ marks a conversion by molar mass, not a printed value.

Experiments:
Candida albicans [1] = test: Antimicrobial activity against Candida albicans isolate 47 after 48 hrs by microdilution broth method; type: functional; conditions: isolate 47, 48 h
In short: (§1)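 Yeasts were grown overnight on Sabouraud dextrose agar at 35°C, suspended in water, and adjusted at 530 nm to McFarland 0.5 (approximately 1-5 x 10^6 CFU/ml). They were then diluted 1:100 and 1:20 in RPMI 1640 with 0.165 M MOPS and 2% glucose. Compound in DMSO was tested at ten concentrations, 0.25–256 mg/L, with incubation at 35°C. At 48 h, MIC was read spectrophotometrically as 50% turbidity reduction versus growth control.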

Candida albicans [2] = test: Antimicrobial activity against Candida albicans isolate 48 after 48 hrs by microdilution broth method; type: functional; conditions: isolate 48, 48 h; in short: as §1
[3] = tested on: Cryptococcus deneoformans; test: Antimicrobial activity against Cryptococcus neoformans var. neoformans isolate 27 after 48 hrs by microdilution broth method; type: functional; conditions: isolate 27, 48 h; in short: as §1
Candida tropicalis [4] = test: Antimicrobial activity against Candida tropicalis isolate 33 after 48 hrs by microdilution broth method; type: functional; conditions: isolate 33, 48 h; in short: as §1
Staphylococcus aureus [5] = test: Antimicrobial activity against methicillin-susceptible Staphylococcus aureus isolate after 24 hrs by microdilution broth method
Pichia kudriavzevii [6] = test: Antimicrobial activity against Candida krusei ATCC 6258 after 48 hrs by microdilution broth method; type: functional; conditions: ATCC 6258, 48 h
Nakaseomyces glabratus [7] = test: Antimicrobial activity against Candida glabrata isolate 30 after 48 hrs by microdilution broth method; type: functional; in short: as §1
Candida albicans [8] = test: Antimicrobial activity against Candida albicans isolate 41 after 48 hrs by microdilution broth method; type: functional; conditions: isolate 41, 48 h; in short: as §1
Candida parapsilosis [9] = test: Antimicrobial activity against Candida parapsilosis isolate 26 after 48 hrs by microdilution broth method; type: functional; conditions: Lodderomyces parapsilosis, isolate 26, 48 h; in short: as §1
[10] = tested on: Cryptococcus deneoformans; test: Antimicrobial activity against Cryptococcus neoformans var. neoformans isolate 14 after 48 hrs by microdilution broth method; type: functional; conditions: isolate 14, 48 h; in short: as §1
Pseudomonas aeruginosa [11] = test: Antimicrobial activity against Pseudomonas aeruginosa isolate 1 after 24 hrs by microdilution broth method; conditions: isolate 1, 24 h
Staphylococcus aureus [12] = test: Antimicrobial activity against methicillin-resistant Staphylococcus aureus isolate after 24 hrs by microdilution broth method
Pichia kudriavzevii [13] = test: Antimicrobial activity against Candida krusei isolate 43 after 48 hrs by microdilution broth method; type: functional
Proteus mirabilis = test: Antimicrobial activity against Proteus mirabilis isolate after 24 hrs by microdilution broth method
[14] = tested on: Cryptococcus deneoformans; test: Antimicrobial activity against Cryptococcus neoformans var. neoformans isolate 25 after 48 hrs by microdilution broth method; type: functional; conditions: isolate 25, 48 h; in short: as §1
Candida parapsilosis [15] = test: Antimicrobial activity against Candida parapsilosis isolate 19 after 48 hrs by microdilution broth method; type: functional; conditions: Lodderomyces parapsilosis, isolate 19, 48 h; in short: as §1
Candida tropicalis [16] = test: Antimicrobial activity against Candida tropicalis isolate 22 after 48 hrs by microdilution broth method; type: functional; conditions: isolate 22, 48 h; in short: as §1
Pseudomonas aeruginosa [17] = test: Antimicrobial activity against Pseudomonas aeruginosa isolate 2 after 24 hrs by microdilution broth method; conditions: isolate 2, 24 h
Candida albicans [18] = test: Antimicrobial activity against Candida albicans isolate 31 after 48 hrs by microdilution broth method; type: functional; conditions: isolate 31, 48 h; in short: as §1
Nakaseomyces glabratus [19] = test: Antimicrobial activity against Candida glabrata isolate 32 after 48 hrs by microdilution broth method; type: functional; conditions: isolate 32, 48 h; in short: as §1
[20] = tested on: Cryptococcus deneoformans; test: Antimicrobial activity against Cryptococcus neoformans var. neoformans isolate 30 after 48 hrs by microdilution broth method; type: functional; conditions: isolate 30, 48 h; in short: as §1
Nakaseomyces glabratus [21] = test: Antimicrobial activity against Candida glabrata isolate 46 after 48 hrs by microdilution broth method; type: functional; in short: as §1
Nakaseomyces glabratus [22] = test: Antimicrobial activity against Candida glabrata isolate 49 after 48 hrs by microdilution broth method; type: functional; in short: as §1
Candida parapsilosis [23] = test: Antimicrobial activity against Candida parapsilosis isolate 44 after 48 hrs by microdilution broth method; type: functional; conditions: Lodderomyces parapsilosis, isolate 44, 48 h; in short: as §1
Escherichia coli = test: Antimicrobial activity against Escherichia coli isolate after 24 hrs by microdilution broth method
Candida parapsilosis [24] = test: Antimicrobial activity against Candida parapsilosis ATCC 22019 after 48 hrs by microdilution broth method; type: functional; conditions: Lodderomyces parapsilosis, ATCC 22019, 48 h; in short: as §1
Pichia kudriavzevii [25] = test: Antimicrobial activity against Candida krusei isolate 31 after 48 hrs by microdilution broth method; type: functional; conditions: isolate 31, 48 h; in short: as §1
Candida tropicalis [26] = test: Antimicrobial activity against Candida tropicalis isolate 11 after 48 hrs by microdilution broth method; type: functional; conditions: isolate 11, 48 h; in short: as §1
Pichia kudriavzevii [27] = test: Antimicrobial activity against Candida krusei isolate 48 after 48 hrs by microdilution broth method; type: functional

Row | SMILES | MIC (Candida albicans [1]) | MIC (Candida albicans [2]) | MIC [3] | MIC (Candida tropicalis [4]) | MIC (Staphylococcus aureus [5]) | MIC (Pichia kudriavzevii [6]) | MIC (Nakaseomyces glabratus [7]) | MIC (Candida albicans [8]) | MIC (Candida parapsilosis [9]) | MIC [10] | MIC (Pseudomonas aeruginosa [11]) | MIC (Staphylococcus aureus [12]) | MIC (Pichia kudriavzevii [13]) | MIC (Proteus mirabilis) | MIC [14] | MIC (Candida parapsilosis [15]) | MIC (Candida tropicalis [16]) | MIC (Pseudomonas aeruginosa [17]) | MIC (Candida albicans [18]) | MIC (Nakaseomyces glabratus [19]) | further results
1 | Cc1c(/[N+]([O-])=N/C#N)c(-c2ccccn2)nn1C | 128 µg/mL (≈ 528 µM) | 128 µg/mL (≈ 528 µM) | 16 µg/mL (≈ 66 µM) | 128 µg/mL (≈ 528 µM) | 64 µg/mL (≈ 264 µM) | 16 µg/mL (≈ 66 µM) | 64 µg/mL (≈ 264 µM) | 16 µg/mL (≈ 66 µM) | 128 µg/mL (≈ 528 µM) | 16 µg/mL (≈ 66 µM) | > 128 µg/mL | 32 µg/mL (≈ 132 µM) | 16 µg/mL (≈ 66 µM) | > 128 µg/mL | 8 µg/mL (≈ 33 µM) | 128 µg/mL (≈ 528 µM) | 128 µg/mL (≈ 528 µM) | > 128 µg/mL | 64 µg/mL (≈ 264 µM) | 4 µg/mL (≈ 16.5 µM) | MIC [20]: 8 µg/mL (≈ 33 µM); MIC (Nakaseomyces glabratus [21]): 64 µg/mL (≈ 264 µM); MIC (Nakaseomyces glabratus [22]): 128 µg/mL (≈ 528 µM); MIC (Candida parapsilosis [23]): 128 µg/mL (≈ 528 µM); MIC (Escherichia coli): > 128 µg/mL; MIC (Candida parapsilosis [24]): 128 µg/mL (≈ 528 µM); MIC (Pichia kudriavzevii [25]): 16 µg/mL (≈ 66 µM); MIC (Candida tropicalis [26]): 128 µg/mL (≈ 528 µM); MIC (Pichia kudriavzevii [27]): 8 µg/mL (≈ 33 µM)
2 | Cc1cc(-c2nn(C)c(C)c2/[N+]([O-])=N/C#N)nn1C | > 128 µg/mL | > 128 µg/mL | 16 µg/mL (≈ 61.7 µM) | > 128 µg/mL | 32 µg/mL (≈ 123 µM) | > 128 µg/mL | > 128 µg/mL | > 128 µg/mL | > 128 µg/mL | 16 µg/mL (≈ 61.7 µM) | > 128 µg/mL | 32 µg/mL (≈ 123 µM) | > 128 µg/mL | > 128 µg/mL | 16 µg/mL (≈ 61.7 µM) | > 128 µg/mL | > 128 µg/mL | > 128 µg/mL | 64 µg/mL (≈ 247 µM) | > 128 µg/mL | MIC [20]: 16 µg/mL (≈ 61.7 µM); MIC (Nakaseomyces glabratus [21]): > 128 µg/mL; MIC (Nakaseomyces glabratus [22]): > 128 µg/mL; MIC (Candida parapsilosis [23]): > 128 µg/mL; MIC (Escherichia coli): > 128 µg/mL; MIC (Candida parapsilosis [24]): > 128 µg/mL; MIC (Pichia kudriavzevii [25]): > 128 µg/mL; MIC (Candida tropicalis [26]): > 128 µg/mL; MIC (Pichia kudriavzevii [27]): > 128 µg/mL
